The target in data set [1] is Amyloid-beta precursor protein (Homo sapiens) (UniProt P05067). Description: Inhibition of amyloid beta-40 aggregation (unknown origin) assessed as extension of lag phase of Abeta40 aggregation by ThT fluorescence assay. In outline: (§1)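 Monomer-rich Aβ40 (35 µM, supernatant after NaOH dissolution, sonication and ultracentrifugation) was incubated with 10 nM–100 µM compound in 20 mM phosphate buffer pH 7.4 (I 0.15 M), with 20 µM ThT and 0.007% NaN3, quiescent at 37 °C. Fluorescence (ex 440, em 480 nm) was read every 5 min. Lag time came from an empirical sigmoidal nonlinear-regression fit; mean ± SE of four independent experiments.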
Sequence of Amyloid-beta precursor protein (Homo sapiens) (P05067 whole entry): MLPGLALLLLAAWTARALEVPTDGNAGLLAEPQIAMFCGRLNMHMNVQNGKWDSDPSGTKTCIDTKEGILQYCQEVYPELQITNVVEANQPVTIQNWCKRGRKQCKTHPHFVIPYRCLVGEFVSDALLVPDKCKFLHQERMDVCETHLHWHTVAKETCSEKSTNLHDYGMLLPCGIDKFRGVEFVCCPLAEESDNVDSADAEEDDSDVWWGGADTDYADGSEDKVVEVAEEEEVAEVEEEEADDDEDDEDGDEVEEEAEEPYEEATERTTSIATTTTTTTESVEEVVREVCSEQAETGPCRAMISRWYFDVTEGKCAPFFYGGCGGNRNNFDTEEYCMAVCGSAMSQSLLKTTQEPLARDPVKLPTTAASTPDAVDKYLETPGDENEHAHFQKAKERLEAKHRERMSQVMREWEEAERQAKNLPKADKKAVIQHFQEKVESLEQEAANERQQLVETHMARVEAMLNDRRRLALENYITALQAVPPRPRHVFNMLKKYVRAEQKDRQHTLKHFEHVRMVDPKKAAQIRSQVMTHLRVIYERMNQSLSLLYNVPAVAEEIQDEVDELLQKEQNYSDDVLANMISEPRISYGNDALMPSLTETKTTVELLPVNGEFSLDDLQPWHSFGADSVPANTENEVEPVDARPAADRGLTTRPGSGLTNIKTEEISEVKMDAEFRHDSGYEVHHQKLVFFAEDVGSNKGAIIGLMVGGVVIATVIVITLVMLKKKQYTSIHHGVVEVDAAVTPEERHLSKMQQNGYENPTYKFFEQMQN

Data set [2] has the same target. Put plainly: Inhibition of amyloid beta-40 aggregation (unknown origin) assessed as extension of lag phase of Abeta40 aggregation at 100 uM by ThT fluorescence assay. Also on record: scale not given: the % may be the effect or the level left. In outline:
as §1

For data set [3] the target is unchanged. Put plainly: Inhibition of amyloid beta-40 aggregation (unknown origin) assessed as alpha-helix at 6 uM after 72 hrs by CD spectra analysis (reference value: 11 to 15%). Also noted: scale not given: the % may be the effect or the level left.
Data set [4] shares this target. Put plainly: Inhibition of amyloid beta-40 aggregation (unknown origin) assessed as alpha-helix at 30 uM after 72 hrs by CD spectra analysis (reference value: 11 to 15%). Also noted: scale not given: the % may be the effect or the level left.
For data set [5] the target is unchanged. Put plainly: Inhibition of amyloid beta-40 aggregation (unknown origin) assessed as alpha-helix at 150 uM after 72 hrs by CD spectra analysis (reference value: 11 to 15%). Also noted: scale not given: the % may be the effect or the level left.
The target is the same in data set [6]. Description: Inhibition of amyloid beta-40 aggregation (unknown origin) assessed as beta-sheet at 6 uM after 72 hrs by CD spectra analysis (reference value: 1 to 3%). Also noted: scale not given: the % may be the effect or the level left.
Data set [7] has the same target. Description: Inhibition of amyloid beta-40 aggregation (unknown origin) assessed as beta-sheet at 30 uM after 72 hrs by CD spectra analysis (reference value: 1 to 3%). Also noted: scale not given: the % may be the effect or the level left.
Data set [8] shares this target. Description: Inhibition of amyloid beta-40 aggregation (unknown origin) assessed as beta-sheet at 150 uM after 72 hrs by CD spectra analysis (reference value: 1 to 3%). Also on record: scale not given: the % may be the effect or the level left.
The target is the same in data set [9]. Put plainly: Inhibition of amyloid beta-40 aggregation (unknown origin) assessed as beta-turns at 6 uM after 72 hrs by CD spectra analysis (reference value: 0%). Also on record: scale not given: the % may be the effect or the level left.
For data set [10] the target is unchanged. Description: Inhibition of amyloid beta-40 aggregation (unknown origin) assessed as beta-turns at 30 uM after 72 hrs by CD spectra analysis (reference value: 0%). Also noted: scale not given: the % may be the effect or the level left.
Data set [11] shares this target. Description: Inhibition of amyloid beta-40 aggregation (unknown origin) assessed as beta-turns at 150 uM after 72 hrs by CD spectra analysis (reference value: 0%). Also noted: scale not given: the % may be the effect or the level left.
Data set [12] has the same target. Description: Inhibition of amyloid beta-40 aggregation (unknown origin) assessed as unordered at 6 uM after 72 hrs by CD spectra analysis (reference value: 84 to 87%). Also noted: scale not given: the % may be the effect or the level left.
Data set [13] shares this target. Description: Inhibition of amyloid beta-40 aggregation (unknown origin) assessed as unordered at 30 uM after 72 hrs by CD spectra analysis (reference value: 84 to 87%). Also on record: scale not given: the % may be the effect or the level left.
Data set [14] shares this target. Description: Inhibition of amyloid beta-40 aggregation (unknown origin) assessed as unordered at 150 uM after 72 hrs by CD spectra analysis (reference value: 84 to 87%). Also noted: scale not given: the % may be the effect or the level left.
Data set [15] shares this target. Description: Inhibition of amyloid beta-40 aggregation (unknown origin) assessed as fibril width at 300 uM for 7 days at pH 7.4 by transmission electron microscopy (reference value: 12.3 +/- 1.2 nanometer). In short, it runs like this:
(§2)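 Aβ40 (60 µM in control) was incubated quiescently with the compound at compound:Aβ40 molar ratios of 1:5, 1:1 and 5:1, pH 7.4, 37 °C, for 7 days. Fibril width and length were then measured from transmission electron microscopy images.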

Data set [16] shares this target. Description: Inhibition of amyloid beta-40 aggregation (unknown origin) assessed as fibril length at 300 uM for 7 days at pH 7.4 by transmission electron microscopy (reference value: > 2 micrometer). In short, it runs like this:
as §2

Data set [17] in a line: Neuroprotective activity in C57BL/6 mouse primary cortical neurons assessed as reduction in amyloid beta-40-induced cell death at 40 uM pre-incubated with amyloid beta-40 for 6 hrs and measured after 48 hrs by trypan blue dye exclusion assay. The format is functional, Cerebral cortex neuron. Also noted: scale not given: the % may be the effect or the level left. In outline: (§3)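 Aβ40 (40 µM) was preincubated with or without compound for 6 h at 37 °C, at molar ratios 1:1 and 2.5:1 (compound:Aβ40). It was then added to 7–9-day-old primary cortical neurons cultured from 6 pregnant C57BL/6 mice. After 48 h, cells were stained with trypan blue and live and dead cells were counted. Values are mean + SE.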

Data set [18] in a line: Neuroprotective activity in C57BL/6 mouse primary cortical neurons assessed as reduction in amyloid beta-40-induced cell death at 100 uM pre-incubated with amyloid beta-40 for 6 hrs and measured after 48 hrs by trypan blue dye exclusion assay. The format is functional, Cerebral cortex neuron. Also noted: scale not given: the % may be the effect or the level left. In short, it runs like this: as §3

A short description of data set [19]: Toxicity in C57BL/6 mouse primary cortical neurons assessed as reduction in cell viability at 40 to 100 uM after 48 hrs by trypan blue dye exclusion assay. Particulars: cerebral cortex neuron. In kind it is cell-based.

As for `OC[C@H]1O[C@@H](O[C@H]2[C@H](O)[C@@H](O)[C@H](n3cc(COCC(COCc4cn([C@@H]5O[C@H](CO)[C@@H](O[C@@H]6O[C@H](CO)[C@H](O)[C@H](O)[C@H]6O)[C@H](O)[C@H]5O)nn4)(COCc4cn([C@@H]5O[C@H](CO)[C@@H](O[C@@H]6O[C@H](CO)[C@H](O)[C@H](O)[C@H]6O)[C@H](O)[C@H]5O)nn4)COCC(COCc4cn([C@@H]5O[C@H](CO)[C@@H](O[C@@H]6O[C@H](CO)[C@H](O)[C@H](O)[C@H]6O)[C@H](O)[C@H]5O)nn4)(COCc4cn([C@@H]5O[C@H](CO)[C@@H](O[C@@H]6O[C@H](CO)[C@H](O)[C@H](O)[C@H]6O)[C@H](O)[C@H]5O)nn4)COCc4cn([C@@H]5O[C@H](CO)[C@@H](O[C@@H]6O[C@H](CO)[C@H](O)[C@H](O)[C@H]6O)[C@H](O)[C@H]5O)nn4)nn3)O[C@@H]2CO)[C@H](O)[C@@H](O)[C@H]1O`, the inhibition entry in data set [1] is “Dose-dependent effect”. Moreover, the Activity in [2] came to 28%.

In the case of `OC[C@H]1O[C@H](O[C@H]2O[C@H](Cn3cc(COCC(COCc4cn(C[C@H]5O[C@H](O[C@H]6O[C@H](CO)[C@@H](O)[C@H](O)[C@H]6O)[C@H](O)[C@@H](O)[C@@H]5O)nn4)(COCc4cn(C[C@H]5O[C@H](O[C@H]6O[C@H](CO)[C@@H](O)[C@H](O)[C@H]6O)[C@H](O)[C@@H](O)[C@@H]5O)nn4)COCC(COCc4cn(C[C@H]5O[C@H](O[C@H]6O[C@H](CO)[C@@H](O)[C@H](O)[C@H]6O)[C@H](O)[C@@H](O)[C@@H]5O)nn4)(COCc4cn(C[C@H]5O[C@H](O[C@H]6O[C@H](CO)[C@@H](O)[C@H](O)[C@H]6O)[C@H](O)[C@@H](O)[C@@H]5O)nn4)COCc4cn(C[C@H]5O[C@H](O[C@H]6O[C@H](CO)[C@@H](O)[C@H](O)[C@H]6O)[C@H](O)[C@@H](O)[C@@H]5O)nn4)nn3)[C@@H](O)[C@H](O)[C@H]2O)[C@H](O)[C@@H](O)[C@@H]1O`, the inhibition entry in [1] is “Dose-dependent effect”. For the same compound, the Activity came to 45% in data set [2]; 21% in data set [3]; 20% in data set [4]; 22% in [5]; 35% in data set [6]; 32% in data set [7]. In addition, the Activity in data set [8] is 16%; in data set [9] it was 27%; in data set [10] it was 30%; in [11], 26%; in data set [12], 17%; in [13], 18%. In addition, the Activity in data set [14] was 36%; in data set [15], 8.7 nm; in [16], < 2 µm; in [17] it was 45%; in [18], 59%; in data set [19], “Non-toxic”.

The values are drawn from ChEMBL document CHEMBL3351887, “'Click' assembly of glycoclusters and discovery of a trehalose analogue that retards Aβ40 aggregation and inhibits Aβ40-induced neurotoxicity” (Bioorg Med Chem Lett, 2014).
